# From PubChem
# Kir21 inh: inhibitors of mouse Kir2.1 inward-rectifier potassium channel; 310,000 tested, 0.85% active; B-score at 10 µM; AID 1672; HEK293-Kir2.1, FluxOR thallium flux fluorescence; stronger effect = lower value;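 active = fluorescence ratio B-score at or below minus 3 SD of library scores, with starting-brightness B-score within 2 SD, cut at about -4.2 in these data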;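 also: channel flux triggered by added potassium and thallium sulfate stimulus; B-score of peak minus minimum fluorescence over baseline after thallium stimulus; more negative B-score means stronger Kir2.1 block with less thallium influx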
# Target sequence (P35561 whole entry, looked up): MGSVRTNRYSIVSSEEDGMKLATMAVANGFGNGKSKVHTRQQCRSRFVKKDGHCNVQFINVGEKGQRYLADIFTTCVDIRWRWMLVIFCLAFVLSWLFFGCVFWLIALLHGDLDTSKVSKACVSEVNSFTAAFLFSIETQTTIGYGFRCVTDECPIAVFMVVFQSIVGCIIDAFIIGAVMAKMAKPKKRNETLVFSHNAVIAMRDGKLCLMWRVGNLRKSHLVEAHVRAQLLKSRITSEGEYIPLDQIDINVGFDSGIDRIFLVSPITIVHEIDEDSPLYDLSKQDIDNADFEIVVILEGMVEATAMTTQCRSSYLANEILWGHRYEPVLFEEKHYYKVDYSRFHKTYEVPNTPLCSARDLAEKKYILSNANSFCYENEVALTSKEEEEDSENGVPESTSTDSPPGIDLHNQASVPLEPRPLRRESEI
# KCNK3 inh: human KCNK3 channel inhibition, primary screen; O14649; CHO-KCNK3 thallium flux, FluxOR fluorescence; stronger effect = lower value; B-score at 10 µM; 340,000 tested, 0.84% active; AID 602410;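 active = B-score under library mean minus 4 SD, starting fluorescence ratio at most library mean plus 5 SD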;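 also: more negative B-score means stronger inhibition of thallium flux through KCNK3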
# KCNQ1 inh: blocks the human KCNQ1 potassium channel. P51787. CHO-K1 KCNQ1, FluxOR thallium flux fluorescence; stronger effect = higher value. B-score at 10 µM. 310,000 tested, 1.3% active. AID 2642;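 active = compounds whose thallium flux B-score, printed positive for inhibition, exceeds three library SD while starting fluorescence stays within three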;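 also: channel opened by potassium depolarization with thallium stimulus after 20 min compound exposure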
# hERG protect: shields human hERG channel from block by proarrhythmic agents. activation (rescue from dofetilide block), less the hit threshold, % at 10 µM. 310,000 tested, 0.51% active. CHO-hERG, FluxOR thallium flux, dofetilide IC70 present. Q12809;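 active = activation above the mean of controls blocked by dofetilide plus 5 SD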;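 also: thallium influx through hERG after potassium depolarization seen as dye fluorescence rise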
# KCNQ1 pot: potentiators or activators of human KCNQ1 potassium channel; CHO-K1 KCNQ1, thallium flux FluxOR fluorescence; stronger effect = higher value; B-score at 10 µM; 310,000 tested, 0.35% active; AID 2648;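 active = fluorescence ratio B-score, a plate-corrected score, at least three library SD, with initial intensity B-score within 5 SD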
#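 System: Stable KCNQ1 CHO-K1 line | Incubation: 90 min dye loading and 20 min compound exposure, both at room temperature | Measure: Ratio B score | Medium: Assay buffer for compound exposure, DMSO matched across wells | Compound dosing: Single-concentration screen | Probe or stimulus: K+/Tl+ depolarizing stimulus | Measured by: Kinetic FluxOR fluorescence, 10 s baseline plus 110 s post-stimulus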
# KCNK9 inh: blocks the human KCNK9 two-pore domain potassium channel; B-score at 10 µM; Q9NPC2; HEK293 KCNK9, FluxOR thallium flux fluorescence; stronger effect = lower value; AID 488922; 310,000 tested, 1.2% active;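 active = ratio B-score over 3 SD below the library mean, with starting fluorescence within 5 SD of its mean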;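 also: negative B-score means less thallium flux so channel inhibition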
# KCNK3 confirm: confirmation of human KCNK3 two-pore domain potassium channel inhibitors; shares compounds with KCNK3 inh; CHO-KCNK3 thallium flux, FluxOR fluorescence; 0% buffer, 100% carvedilol maximal block; ratio percent of control, % at 10 µM; 2,400 tested, 99% active; AID 651638;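 active = ratio percent of control, averaged over triplicates, above buffer control mean plus 5 SD, cut at about 64% in these data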;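 also: ratio is the fluorescence rise from min to max over baseline after thallium stimulus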
# KCNK3 uninduced: activity in cells without induced KCNK3 expression; thallium flux ratio (lower = more inhibition) at 10 µM; non-induced KCNK3 parental cells, FluxOR thallium flux; stronger effect = lower value; shares compounds with KCNK3 inh; 2,400 tested, 40% active; AID 651747;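 active = thallium flux ratio, averaged over three wells, more than 5 SD below the buffer control mean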;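 also: host cells are CHO cells without KCNK3 induction; ratio is peak minus trough fluorescence over baseline then normalized to buffer controls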
# Starred values were filed as active, the others as inactive; i = inactive; . = no result shown. The list is not random: actives were taken first. Their share in the collection is about 3.8%.
SMILES,Kir21 inh,KCNK3 inh,KCNQ1 inh,hERG protect,KCNQ1 pot,KCNK9 inh,KCNK3 confirm,KCNK3 uninduced
O=C(NCc1ccc2c(c1)OCO2)c1ccc(CSCc2ccc(Cl)cc2)o1,-0.07,-8.8*,i,-8,i,i,96*,0.14*
CC(OC(=O)c1ccccc1Br)C(=O)Nc1nc(-c2cccc([N+](=O)[O-])c2)cs1 (stereo not drawn),-1.5,i,i,-4,i,i,.,.
COc1cccc(-c2nn(-c3ccc(C)cc3)cc2C(=O)N2CCc3cc(OC)c(OC)cc3C2)c1,-0.32,-9.8*,i,-23,i,i,104*,0.14*
COCC1CCCN(C(=O)c2ccc3nc(Cc4cccc(Cl)c4)oc3c2)C1 (stereo not drawn),-0.99,-9.5*,i,-6,i,i,96*,i
COc1ccc(S(=O)(=O)NCCSCc2ccccc2C)cc1Br,-1.3,-8.9*,i,-10,i,i,126*,0.13*
COc1cccc(OCc2nc(-c3cccc([N+](=O)[O-])c3)no2)c1,0.74,-10*,i,-7,i,i,99*,i
c1ccc(-c2nc(NCc3cccnc3)c3ccccc3n2)cc1,-1.5,-9.2*,i,-15,i,i,111*,0.15*
Cc1ccc(NC(=O)c2cc(C(C)(C)C)nn2Cc2ccccc2)cc1,0.48,-16*,i,-17,i,i,148*,i
O=C(Nc1cccc(S(=O)(=O)c2cccc(NC(=O)c3ccco3)c2)c1)c1ccco1,-1.8,-9.4*,i,-14,i,i,136*,0.14*
CC(C)(C)NC(=S)NCC1CC1,0.12,i,i,-1,i,i,.,.
CCn1c(SCC(=O)Nc2cccc(F)c2)nc2c(c1=O)SC(C)C2 (stereo not drawn),-0.85,-8.9*,i,-7,i,i,88*,i
O=C(O)CCC1c2cc3c4cc2OC2Oc5cc6c(cc51)C(CCC(=O)O)c1cc5c7cc1OC(O6)c1cc6cc(c1)Oc1cc(cc(C(=O)O)c1)Oc1cc8cc(c1)C(Oc1cc(c(cc1C5CCC(=O)O)C3CCC(=O)O)OC(O4)c1cc(cc(c1)Oc1cc(cc(C(=O)O)c1)O8)Oc1cc(cc(C(=O)O)c1)Oc1cc(cc2c1)Oc1cc(cc(C(=O)O)c1)O6)O7 (stereo not drawn),0.01,.,i,-13,i,i,.,.
CCOc1ccc(C2c3c(oc4ccccc4c3=O)C(=O)N2c2ccc(C)cn2)cc1OC (stereo not drawn),0.1,-11*,i,-5,i,i,99*,i
O=C(c1ccc(Cl)nc1)c1cccs1,-0.08,.,i,-5,i,i,.,.
COc1ccc(N2CCN(C(=O)c3ccc(F)cc3)CC2)c([N+](=O)[O-])c1,-0.05,i,i,-9,i,i,.,.
CCOc1ccc(NC(=S)N2CCC(NC(=O)C3CCCCC3)CC2)cc1,-1.3,i,i,-10,i,i,.,.
O=c1c2cn(Cc3ccccc3)c3ccccc3c-2nn1Cc1ccc(F)cc1Cl,1.9,i,i,-9,i,i,.,.
Cc1nnc(C)n1/N=C/c1cc(Br)ccc1O,1.3,i,i,-6,i,i,.,.
Cc1ccc(C)c(C(=O)COC(=O)c2c(-c3ccccc3)noc2C)c1,.,-14*,.,.,.,.,136*,i
COc1ccccc1OCCn1cc(C(=O)c2ccco2)c2ccccc21,-2.1,-12*,i,-12,i,-7.4*,102*,i
COc1ccc(C(=O)CC(Nc2ccc([N+](=O)[O-])cc2)c2ccc(Cl)cc2)cc1 (stereo not drawn),-0.89,-9.1*,12*,-19,i,-6.7*,132*,0.14*
CC(C)NC(=O)C(c1ccc(F)cc1)N(C(=O)CCC(=O)Nc1ccccn1)C1CCCC1 (stereo not drawn),-0.85,-13*,i,-9,i,i,89*,i
CCCOC(=O)/C(=C\C=C\c1ccccc1)NC(=O)c1ccccc1,0.49,-10*,i,-7,i,i,147*,0.15*
